Assay [1] deals with Rattus norvegicus. As to the kind of experiment: Tested for effective dose in rat adjuvant-induced polyarthritis (AA) test in III phase. Not Active (NA) up to 125 mg/kg peroral dose. The assay is classed as functional, organism-based. The arrangement: dose 125 mg/kg.
The next assay is filed under the species Homo sapiens. As to the kind of experiment: Tested for in vitro inhibition of collagen-induced aggregation of human platelets. The assay is classed as functional.
Assay [2] has as its system Rattus norvegicus. As to the kind of experiment: Tested for analgesic activity in acetylcholine-induced body constriction assay. Not Active (NA) upto 100 mg/kg peroral dose. Type of assay: functional, organism-based. Set-up: dose 100 mg/kg.
Assay [3] concerns Rattus norvegicus. The assay is described as follows: Tested for effective dose in rat adjuvant-induced polyarthritis (AA) test in II phase. Not Active (NA) up to 125 mg/kg peroral dose. Type of assay: functional, organism-based. Set-up: dose 125 mg/kg.
The species named for assay [4] is Rattus norvegicus. As to the kind of experiment: Tested for effective dose in rat adjuvant-induced polyarthritis (AA) test in III phase. The assay is classed as functional.
The test system of assay [5] is Rattus norvegicus. The assay is described as follows: Tested for ulcerogenic activity by peroral administration in rat. Type of assay: functional. The method, boiled down: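 Rats were given the compound by mouth at doses up to 100 mg/kg, and ulcerogenic activity was assessed.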
The species named for assay [6] is Rattus norvegicus. The assay is described as follows: Tested for effective dose in rat adjuvant-induced polyarthritis (AA) test in II phase. The assay is classed as functional.
In assay [7] the test system is Rattus norvegicus. The assay is described as follows: Tested for analgesic activity in acetylcholine-induced body constriction assay by peroral administration. The assay is classed as functional. The following applies: po.

Data on three molecules can be found in ChEMBL document CHEMBL1121534, “Synthesis and biological activity of 5-(4-chlorobenzoyl)-4-(hydroxymethyl)-1-methyl-1H-pyrrole-2-acetic acid, a major metabolite of zomepirac sodium” (J Med Chem, 1980).

pIC50: −log10 of the molar value. The source made the active and inactive calls. No cut-off for these calls is given here.

The ED50 is the dose at which the effect has come halfway, by size or by number of responders. One may read the pIC50 as the negative decadic logarithm of the IC50, by convention in mol/L. Read a high pIC50 as a small IC50. In the case of `Cn1c(CC(=O)O)cc(CO)c1C(=O)c1ccc(Cl)cc1`, the ED50 entry in the assay with Rattus norvegicus [1], in the assay with Rattus norvegicus [2] and in the assay on Rattus norvegicus [3] was “inactive” each time. In the assay filed under Homo sapiens, this molecule showed a pIC50 of 3.28.
In the assay filed under Homo sapiens, `COc1ccc2c(c1)c(CC(=O)O)c(C)n2C(=O)c1ccc(Cl)cc1` [INDOMETHACIN] showed a pIC50 of 5.74.
Regarding `Cc1cc(CC(=O)[O-])n(C)c1C(=O)c1ccc(Cl)cc1.O.O.[Na+]` [ZOMEPIRAC SODIUM], the 50% effective dose (ED50) in the assay listed under Rattus norvegicus [4] came out at 5.67 mg/kg; in the assay listed under Rattus norvegicus [6] it was 0.72 mg/kg; in the assay on Rattus norvegicus [7] it was 0.72 mg/kg. The molecule further came in with a UD50 in the assay on Rattus norvegicus [5] of 13.9 mg/kg. This molecule gave a pIC50 in the assay filed under Homo sapiens of 5.79.
